This is a sample that favours compounds with a hit; in the whole collection about 1.1% have one here.
SR-BI DiI inh = inhibitors of mouse SR-BI mediated HDL lipid uptake | hit rate 0.96% among 320,000 | inhibition, % at 12.5 µM | AID 488896 | ldlA[mSR-BI] CHO cells, DiI-HDL uptake fluorescence, 3 h | Q61009;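 active means mean replicate inhibition of at least 70% and a set share of replicates each scoring 70 or more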;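 further: 0% = median of neutral control wells and 100% = median of positive control wells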
Target sequence (Q61009 whole entry, looked up): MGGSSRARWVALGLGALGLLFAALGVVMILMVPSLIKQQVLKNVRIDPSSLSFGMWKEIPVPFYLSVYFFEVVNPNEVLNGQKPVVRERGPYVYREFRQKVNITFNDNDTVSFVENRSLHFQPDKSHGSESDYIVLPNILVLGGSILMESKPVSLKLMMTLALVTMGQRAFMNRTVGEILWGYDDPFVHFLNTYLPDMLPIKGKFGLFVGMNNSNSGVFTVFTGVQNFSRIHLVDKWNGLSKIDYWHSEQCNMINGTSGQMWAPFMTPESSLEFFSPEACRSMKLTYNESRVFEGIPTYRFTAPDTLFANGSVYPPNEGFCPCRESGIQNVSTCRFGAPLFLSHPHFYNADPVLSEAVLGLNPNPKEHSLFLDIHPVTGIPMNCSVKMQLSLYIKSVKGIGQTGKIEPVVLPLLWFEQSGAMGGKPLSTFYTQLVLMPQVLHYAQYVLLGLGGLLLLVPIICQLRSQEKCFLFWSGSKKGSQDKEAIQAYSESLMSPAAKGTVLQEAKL
SR-BI DiI-HDL act = activators of SR-BI mediated HDL lipid uptake | CHO ldlA[mSR-BI] cells, DiI-HDL uptake fluorescence, 3 h; 100 = double the neutral-control signal | AID 504775 | hit rate 0.096% among 320,000 | activation, % at 12.5 µM;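 active means mean replicate activation of at least 60% and every replicate at or above 60%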;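 further: 0% = median plate neutral-control signal and 100% = twice that signal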
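Assay system: LDL receptor-deficient CHO ldlA cells overexpressing murine SR-BI / Medium: BSA-supplemented, HEPES-buffered Ham's F12, pH 7.4 / Probe or stimulus: DiI-labelled HDL at 10 µg/mL final / Timing: compound with DiI-HDL co-incubation, 3 h at 37 °C / Technique: bottom-read cell fluorescence after medium removal, ex 550/em 595 nm / Measure: HDL uptake via cellular fluorescence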
GSK3A inh = inhibitors of human GSK-3 alpha kinase; P49840; ADP-Glo luminescence, 60 min; inhibition, % at 10 µM; hit rate 0.1% among 320,000; AID 2650;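 active means more than half of replicates show inhibition above 20%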;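 further: GST-tagged GSK-3 alpha with peptide substrate and 25 µM ATP; 0% = DMSO neutral wells and 100% = GW8510 positive control wells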
GSK3B inh = inhibitors of human GSK3beta kinase. GST-GSK3beta kinase, ADP-Glo luminescence, 60 min; stronger effect = lower value. activity score (negative = inhibition), % at 10 µM. hit rate 0.038% among 300,000;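 active means more than half of replicate wells score below -50%, meaning over 50% inhibition versus plate controls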;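 further: 0% = median DMSO wells and -100% = median GW8510 positive control wells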
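Test system: GST-tagged human GSK3beta kinase, cell-free; evaluation: activity score scaled between in-plate DMSO and GW8510 controls; measured by: ADP-Glo luminescence; incubation: 60 min reaction, RT; benchmarks: DMSO and 20 µM GW8510; reagent: peptide substrate plus 25 µM ATP (final); medium: Tris/MgCl2 kinase buffer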
CDK5 p35 inh = inhibitors of human CDK5/p35 kinase | hit rate 0.01% among 330,000 | Q00535+Q15078 | inhibition, % at 10 µM | Recombinant CDK5/p35, ADP-Glo luminescence, 60 min | AID 488839;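 active means highest replicate inhibition of at least 50% and at least 75% of replicates reaching 50%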;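 further: plate controls were DMSO neutral control for no effect and GW8510 at 10 µM for full effect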
The depositor's hits bear a star; i = inactive; · = no result shown.

SMILES | SR-BI DiI inh | SR-BI DiI-HDL act | GSK3A inh | GSK3B inh | CDK5 p35 inh
CCc1ccccc1N(C(=O)c1ccco1)C(C(=O)NC1CCCC1)c1cccnc1 (configuration not stated) | · | · | 0 | · | 0
COc1ccc([N+](=O)[O-])cc1NC(=O)c1ccccc1SC | 77* | -77 | -4 | 1 | 1
C#CCOCCOCCOCCNc1nc(N2CCN(C(=O)C(Cc3cc4ccccc4[nH]3)n3cc(C(N)C(C)CC)nn3)CC2)nc(N2CCN(C(=O)C(Cc3cc4ccccc4[nH]3)n3cc(C(N)C(C)CC)nn3)CC2)n1 (configuration not stated) | -67 | 67* | -1 | 6 | 1
CCn1c(SCc2ccccc2)nnc1-c1cccnc1 | 0 | 0 | · | 3 | 0
COc1cc(NC(=O)c2cccnc2)ccc1NC(=O)c1ccccc1Cl | · | · | -2 | 2 | 0
Cc1c(C(=O)Nc2ccccc2)sc2nc(-c3ccccc3)cn12 | 77* | -77 | 0 | 5 | 0
CCCCCNC(=O)C1CC(=O)OC12CCCCC2 (configuration not stated) | -14 | 14 | -2 | 8 | -1
CS(=O)(=O)N1CCN(C(=O)Cc2cccs2)CC1 | 3 | -3 | -1 | 1 | 0
Oc1ccc(Br)cc1-c1cc(-c2ccccc2)n[nH]1 | 48 | -48 | 2 | -6 | 0
Cn1cccc1/C=C1\SC(=Nc2ccccc2)NC1=O | 17 | -17 | 3 | 5 | -3
CC1=NN(C(=O)c2ccc(Br)cc2)C(O)(C(F)(F)OC(F)(F)F)C1 (configuration not stated) | 78* | -78 | 1 | 2 | 0
Cc1cccc2sc(NC(=O)c3cc(S(=O)(=O)N(C)C)ccc3N3CCCC3)nc12 | 76* | -76 | 1 | 2 | 0
CC(=O)N1CCN(S(=O)(=O)c2c(C)n(C)c(=O)n(C)c2=O)CC1 | -73 | · | -3 | -1 | -5
COc1ccc(-c2nn(Cc3ccccc3)cc2C(=O)N2CCN(c3ncccn3)CC2)cc1OC | -7 | 7 | -1 | · | 0
CC(Sc1nc(-c2ccccc2)cc(C(F)(F)F)n1)C(=O)N1CCCC1 (configuration not stated) | 66 | -69 | -2 | 1 | 1
Cc1ccc(NC(=O)C2CCCN(S(=O)(=O)c3ccc4[nH]c(=O)ccc4c3)C2)cc1C (configuration not stated) | 15 | -15 | -1 | 3 | 1
COc1cc(CN2CCCC(C(=O)c3ccccc3SC)C2)cc(OC)c1 (configuration not stated) | -3 | 3 | -5 | 2 | -2
O=C(O)c1ccc(N=Nc2c(O)[nH]c3ccccc23)cc1 | -3 | 3 | 51* | -1 | 5
CCOCc1nnc(NC(=O)c2c(-c3ccccc3)noc2C)s1 | 3 | -3 | · | 0 | 0
Cc1cc(C)cc(C(=O)Nc2ccc(NC(=O)c3cccs3)cc2)c1 | 60 | -60 | -2 | -2 | 0
Cc1ccc(C(=O)NC(=C(Cl)Cl)S(=O)(=O)c2ccccc2)cc1 | -7 | 7 | -1 | 3 | -3
N#C/C(=C/C1=C(N2CCOCC2)C(=C/c2ccccc2)/CC1)C(=O)Nc1ccccc1F | 75* | -75 | · | · | 2
CCN(CC)c1ccc(S(=O)(=O)Nc2cc(Cl)ccc2Cl)cc1NC(=S)NC(=O)C1CCCC1 | -33 | 33 | -5 | 4 | 1
COC(=O)c1sc2ncn(CC(=O)NCCc3ccc(OC)c(OC)c3)c(=O)c2c1C | 76* | -76 | 0 | 0 | -1
Nc1c(Cl)cc(C2=NCCn3nc4ccccc4c32)cc1Cl | 73* | -73 | 4 | 0 | -2
SMILES | SR-BI DiI inh | SR-BI DiI-HDL act | GSK3A inh | GSK3B inh | CDK5 p35 inh
Cc1nn(-c2ccccc2)c2nc(-c3cccs3)cc(C(=O)NN)c12 | 84* | -84 | -1 | -2 | 2
CC(NC(=O)c1ccc(Cl)cc1)c1nnc(SCC(=O)NC2=NCCS2)n1C (configuration not stated) | -2 | 2 | 1 | 2 | -1
COc1cc(-c2noc(-c3cccc(Cl)c3)n2)cc(OC)c1OC | 76* | -76 | -1 | 0 | 2
COc1ccc([C@H]2/C=C\CN(C(=O)c3ccc(C)cc3)[C@@H](C)C(=O)N2Cc2ccc(F)cc2)cc1 | -14 | 14 | -3 | 1 | 0
COc1cccc(CN(C)C(=O)CN2C(=O)NC(c3ccccc3)(c3ccccc3)C2=O)c1OC | -23 | 23 | 2 | · | 1
CC(Sc1ccc2nnc(-c3ccc(F)cc3)n2n1)C(=O)O (configuration not stated) | 3 | -3 | 51* | -38 | 0
CCOC(=O)c1sc2nc(SC)nc(-c3ccc(Cl)cc3)c2c1N | 87* | -87 | -7 | -3 | 3
O=C(CCS(=O)(=O)c1ccccc1)Nc1ccccc1-c1nc2ccccc2s1 | 72* | -72 | 3 | 2 | 1
COc1ccc(-c2[nH]c(-c3cc(OC)c4c(c3)OCO4)nc2-c2ccccc2)cc1 | 88* | -88 | 1 | 2 | 0
COCC(C)n1c(SCc2ccc(C(=O)OC)cc2)nc2ccccc2c1=O (configuration not stated) | 9 | -9 | -2 | -2 | 0
Cn1c(/C=C(\C#N)C(N)=S)ccc1-c1ccc(Br)cc1 | 74* | -74 | · | · | -7
CC(C)OC(=O)C(C)(C)Oc1ccc(C(=O)c2ccc(Cl)cc2)cc1 | 93* | -93 | -5 | -1 | -2
CC(=O)N1CCN(c2ccc(NC(=O)c3cccc(Cl)c3Cl)cc2)CC1 | 48 | -48 | -1 | · | -1
Cc1ccc(C)c(C(=O)NCCN(C)C)c1 | -7 | 7 | -3 | -1 | 1
COc1ccc(C)cc1Nc1n[n+](-c2ccccc2)c(-c2ccc(NC(C)=O)cc2)s1 | 9 | -9 | · | 1 | 1
O=C(Nc1nc2ccc(Br)cc2s1)c1ccco1 | 93* | -93 | · | -1 | -1
COC(=O)C1=C(N)OC2=C(C(=O)CC(C)(C)C2)C1c1cccs1 (configuration not stated) | i | 822* | -5 | -2 | -3
O=C(NCC1CCCO1)c1ccc2c(c1)N(Cc1ccc(F)cc1)CCS2 (configuration not stated) | 62 | -62 | 0 | -2 | -2
Cc1cccc2sc(NNC(=O)c3ccc(S(=O)(=O)N4CC(C)CC(C)C4)cc3)nc12 (configuration not stated) | 131* | -131 | -7 | -4 | -1
COc1cc(C(=O)Oc2cccc(/C=N/NC(=O)c3cccnc3)c2)cc(OC)c1OC | 34 | -34 | -1 | 1 | 1
COc1cc2c(cc1OC)C(c1cc(OC)c(OC)c(OC)c1)C1(O)C(=O)OCC1(O)C2 (configuration not stated) | 1 | -1 | · | · | 1
O=C(COC(=O)CNC(=O)c1ccc(Cl)cc1Cl)NCc1ccco1 | -89 | 89* | -2 | 0 | 1
Oc1ccccc1C=NNC(=S)NN=Cc1ccccc1O | 133* | -133 | · | · | 5
